# Unmarked numbers belong to inactive results. Results filed as inconclusive are left out. Calls of active or inactive are those of the source.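 How the source made its calls, unless noted: active means cell viability at or below a set limit in both duplicate runs, the limit being the all-compound median minus 4 SD (cut at about 23% in these data, passing the limit was not always enough); inconclusive means no clear call, values can overlap the other calls; inactive means the rest.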
# What was measured:
# [1] = OD615 S. cerevisiae growth inhibition, permissive medium, pilot counter-assay, permissive growth control for S. cerevisiae lifespan shortening project (AID 705;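 active means growth inhibition above 25% in both replicates, a cutoff set 3 SD above the mean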); conditions: OD615, 24 h, at 10 µM, stronger effect = higher value
# How it was run: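 System: Engineered DeaD yeast | Buffer or medium: SC raffinose/galactose permissive medium | Doses: 10 µM single dose, 0.25% DMSO | Times: 24 h exposure, 30 °C | Measured by: OD615 turbidity read | Read-out: Yeast growth inhibition indicated by reduced 24 h OD615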
# [2] = Restrictive medium S. cerevisiae growth inhibition, OD615, pilot screen of yeast lifespan reduction project, restrictive growth control (AID 706;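 active means growth inhibition above a set limit, 3 SD over mean compound inhibition, in both replicates, cut at about 43% in these data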;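 further: modified DeaD lifespan yeast strain shifted to restrictive glucose medium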); conditions: OD615, 48 h, at 10 µM, stronger effect = higher value
# How it was run: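 Assay system: engineered S. cerevisiae DeaD strain; Buffer or medium: CSMM-D glucose medium; Dosing: 10 µM compound, 0.25% DMSO; Times: cell pre-growth 4 h, compound exposure 48 h, 30 °C; Detection: absorbance (optical density) measured at 615 nm.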
# [3] = viability gain of MRP-1-high H69AR cells under doxorubicin, pilot screen, MRP-1 activator project, CellTiter-Glo, duplicate (AID 807;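 active means viability increase at or above a cutoff of the median across tested compounds plus 3 SD, cut at about 8.5% in these data, passing the limit was not always enough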;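 further: compound pretreatment 18-22 h then 72 h combined with doxorubicin; 0% = doxorubicin alone and 100% = vehicle without doxorubicin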); conditions: H69AR viability with doxorubicin, CellTiter-Glo luminescence; at 10 µM; stronger effect = higher value
# [4] = growth suppression of beta-catenin knockout HCT116, pilot screen, human colon tumor cells (AID 823); conditions: CellTiter-Glo, 60 h, at 10 µM, stronger effect = lower value;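 further: 0% = wells killed by 20 µM Hyamine and 100% = untreated DMSO cell wells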
# [5] = growth suppression of PTEN-deleted HCT116, pilot screen, cell-based, HCT116 clonal line, CellTiter-Glo (AID 824;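 active means viability at or below 27.92% in each of two runs, the all-compound median minus 4 SD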;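 further: 0% = 20 µM Hyamine control and 100% = vehicle cell control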); conditions: 60 h, at 10 µM, stronger effect = lower value
# [6] = inhibitors of the yeast RAM network, pilot screen, dse1pr::URA3 reporter, 5-FOA selection (AID 869;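 active means inhibition over a set limit, the all-compound mean plus 3 SD, in both replicate runs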;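 further: 0% = DMSO wells with no growth and 100% = 10 µM 1-NA-PP1 with full growth; RAM network block rescues cells from 5-FOA so hits raise OD615 growth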); conditions: S. cerevisiae dse1pr::URA3 5-FOA growth, OD615, 2 d; at 10 µM; stronger effect = higher value; strain carries analog-sensitive mutant Cbk1 kinase
# [7] = RAM signaling pathway blockade in yeast – S. cerevisiae, Pdr1DBD-CYC8 efflux-inhibited sensitized strain, primary screen (AID 1298;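 active means RAM network inhibition above 8.4% in each of two replicates, 3 SD over the compound average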;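 further: 0% = DMSO untreated cells without growth and 100% = 10 µM 1-NA-PP1 full growth; higher means more yeast growth rescued from 5-FOA killing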); conditions: S. cerevisiae cbk1-as DSE1-URA3 strain, 5-FOA growth OD615, 2 d; at 50 µM; stronger effect = higher value
Compound,growth inhibition [1],growth inhibition [2],viability increase [3],viability [4],viability [5],inhibition [6],RAM network inhibition [7]
Clc1ccc(Sc2oc(/C=N/n3cnnc3)cc2Br)cc1,-0.475%,22.4%,-8.12%,27.6%,50.5%,0.36%,1.69%
COc1ccc(-c2nc(CS(=O)(=O)CC(=O)Nc3ccc(Cl)cc3)c(C)o2)cc1,-8.75%,-7.49%,-2.64%,48.5%,49.6%,2.77%,3.02%
CC1=C(C(=O)OC(C)C)C(c2ccc(Br)s2)NC(=O)N1C (configuration not stated),-17%,-22.3%,0.85%,70.6%,77%,0.54%,2.29%
O=C(Nc1nnc(CC(=O)N2CCCC2)s1)c1cnccn1,-3.58%,4.7%,-1.2%,104%,100%,1.66%,-0.94%
CC(C)N1C(=O)C2C(c3ccccc3O)NC(C)(C(=O)O)C2C1=O (configuration not stated),7.56%,5.16%,-0.38%,101%,104%,0.765%,1.54%
O=C1CC(c2ccccc2)CC(O)=C1C=NCCN1CCNCC1 (configuration not stated),-21.5%,-14.2%,1.22%,99.2%,98.1%,-0.42%,-1.05%
CCc1cccc(Nc2cc(C)nc3ncnn23)c1,-5.35%,-1.55%,-0.66%,99.8%,93%,0.465%,6.68%
CCCSc1nc2c(c(=O)n1CC)SC(C)C2 (configuration not stated),-2.71%,-13%,-2.02%,105%,88.5%,1.4%,2.48%
COc1cc2c(cc1OC)C1=C(C#N)CC/C(=N\S(=O)(=O)c3ccccc3)N1CC2,-11.1%,-3.91%,-4.28%,97.8%,87.8%,1.25%,2.61%
Cc1ccccc1-c1nc(CN2CCC(C(=O)N3CCN(c4ccccn4)CC3)CC2)c(C)o1,-7.71%,-18.8%,-5.67%,61.6%,67.7%,1.33%,-0.47%
Cc1ccc(-c2c(C(=O)N3CCOCC3)oc(=O)c3ccccc23)cc1,-9.96%,-6.92%,-0.03%,95.6%,103%,1.33%,1.2%
CSCCC1(C(=O)O)NC(c2ccccc2O)C2C(=O)N(C(C)C)C(=O)C21 (configuration not stated),2.37%,11.6%,-1.09%,102%,94.7%,0.875%,3.49%
c1cc(-c2nnc3n2CCC3)[nH]n1,1.95%,-0.075%,-2.22%,95.9%,104%,1.51%,2.34%
CC1CN(S(=O)(=O)c2ccc(Cl)c(S(=O)(=O)N3CC(C)OC(C)C3)c2)CC(C)O1 (configuration not stated),-13.5%,-17.1%,-0.41%,89%,87.1%,4.11%,1.17%
COc1cc(CNC(=O)OCC(C)C)cc(OC)c1OC,-11.4%,-20.8%,-0.03%,99.7%,99%,0.19%,-0.93%
COCCN(CCOC)Cc1c(O)ccc2c3c(c(=O)oc12)CCC3,-1.66%,7.01%,-1.42%,99.9%,102%,-0.65%,-0.97%
Cc1ccc(C)c(-n2nnnc2SCC(=O)Nc2cccc(-c3nnc4n3CCCCC4)c2)c1,12.3%,54.4% (active),-0.74%,97.7%,90.9%,1.77%,6.57%
Cc1cccc(NC(=O)c2ccccc2Br)n1,4.2%,24%,-3.61%,103%,94%,0.97%,2.02%

Compound,growth inhibition [1],growth inhibition [2],viability increase [3],viability [4],viability [5],inhibition [6],RAM network inhibition [7]
CC(=O)Nc1ccc(S(=O)(=O)Nc2cccc(C(=O)NC(C)(C)C)c2)cc1,-5.5%,-5.24%,-1.14%,92.1%,88.2%,1.53%,6.92%
CCCCN1C(=O)C(O)(CC(=O)c2ccccc2OC)c2ccccc21 (configuration not stated),-13.7%,-5.6%,-3.31%,79.6%,89.5%,1.89%,2.02%
Cn1ccnc1SCC(=O)Nc1cccc(C(F)(F)F)c1,0.76%,10.5%,-4.88%,96.4%,96.8%,0.71%,4.72%
O=C(O)CCCC(=O)N1CCN(c2cccc(Cl)c2)CC1,-2.97%,-1.71%,-1.22%,95.2%,86.2%,2.33%,4.6%
Cc1onc(-c2ccccc2)c1C(=O)NC(C)C,-11.8%,-8.11%,0.11%,105%,98.8%,0.105%,3.45%
COc1ccccc1N(CC(=O)Nc1ccccc1C(=O)NC(C)C)S(C)(=O)=O,-3.27%,-16.6%,-0.99%,86.6%,77%,1.95%,-0.28%
CS(=O)(=O)N1Cc2ccccc2CC1C(=O)Nc1ccccc1C(N)=O (configuration not stated),-2.29%,-1.52%,-1.04%,108%,97%,3.26%,7.36%
CN1CCCN(Cc2ccccc2C(F)(F)F)CC1,1.78%,1.52%,-1.78%,97.6%,98.1%,1.25%,1.53%
Cc1cccc(NC(=O)C2CCN(S(=O)(=O)c3cccc4cccnc34)CC2)n1,-2.91%,4.94%,-3.03%,87.2%,84.7%,1.35%,1.44%
CCCCNC(=O)CS(=O)Cc1nc(-c2cccc(C)c2)oc1C (configuration not stated),-13.2%,-6.67%,-2.67%,96.2%,98.1%,1.14%,0.26%
CCOC(=O)c1c(NC(=O)C2CCCN2S(=O)(=O)c2cccc3nsnc23)sc(C)c1C (configuration not stated),-7.06%,-0.39%,0.59%,74%,72.5%,0.565%,7.77%
O=S(=O)(NCCOCCNS(=O)(=O)c1ccccc1)c1ccccc1,-6.38%,-1.27%,0.8%,91.2%,96.1%,0.05%,1.94%
Cc1ccc(C)c(SCC(=O)OCC(=O)c2ccco2)c1,-21.2%,-14.6%,-3.35%,88.9%,91.6%,0.705%,2.26%
Cc1ccc(CC2C(=O)N(c3ncccn3)C(=O)C2C)cc1 (configuration not stated),-5.95%,-9.6%,0.74%,104%,93.1%,0.685%,1.72%
CCOC(=O)CN1CC23C=CC(O2)C(C(=O)O)C3C1=O (configuration not stated),2.83%,-3.85%,0.14%,103%,107%,0.73%,4%
CCCOC(=O)c1ccc(NC(=O)C2C3C=CC(O3)C2C(=O)O)cc1 (configuration not stated),-8.39%,-22.8%,-1.49%,101%,95.4%,1.27%,0.36%
CNc1nc(-c2ccc(Cl)cc2)cs1,-5.83%,-22.5%,0.42%,92.1%,87.8%,0.94%,0.43%
CC1(C)CC(NC(=O)C23CCC(C)(C(=O)C2)C3(C)C)CC(C)(C)N1 (configuration not stated),-4.15%,-6.33%,-0.11%,96.2%,95.1%,2.67%,3.01%
